pIC50: −log10 of the molar value. Converted amounts (≈) assume the structure as drawn. The source made the active and inactive calls. No cut-off for these calls is given here.
What was measured:
PBMC [1] = assay: Anti-inflammatory activity in human PBMC assessed as inhibition of LPS-induced IL-6 production pretreated for 1 hr followed by LPS stimulation measured after 20 hrs; type: functional, cell-based
[2] = Solubility of the compound in phosphate buffer at pH 7.2 at 10 mg/ml after 24 hrs by UV-HPLC method; type: physicochemical
Summary of the method: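 Solubility measured at pH 7.2. Values are mean ± SD, n = 2.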

PBMC [3] = assay: Anti-inflammatory activity in human PBMC assessed as inhibition of LPS-induced IL-12/23 p40 production pretreated for 1 hr followed by LPS stimulation measured after 20 hrs; type: functional, cell-based
[4] = Stability in human liver S9 fraction assessed as compound remaining at 1 uM incubated for 90 mins in absence of NADPH by LC-MS/MS analysis; type: ADME, tissue-based; settings: read-out: Stability
Summary of the method: (§1)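 Compound incubated with liver S9 fraction for 90 min without NADPH. Values are mean ± SD, n ≥ 3.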

PBMC [5] = assay: Anti-inflammatory activity in human PBMC assessed as inhibition of LPS-induced GMCSF production pretreated for 1 hr followed by LPS stimulation measured after 20 hrs; type: functional, cell-based
PBMC [6] = assay: Anti-inflammatory activity in human PBMC assessed as inhibition of LPS-induced Il-1b production pretreated for 1 hr followed by LPS stimulation measured after 20 hrs; type: functional, cell-based
[7] = Stability in Sprague-Dawley rat liver S9 fraction assessed as compound remaining at 1 uM incubated for 90 mins in absence of NADPH by LC-MS/MS analysis; type: ADME, tissue-based; settings: read-out: Stability; summary of the method: as §1
PBMC [8] = assay: Anti-inflammatory activity in human PBMC assessed as inhibition of LPS-induced TNF-alpha production pretreated for 1 hr followed by LPS stimulation measured after 20 hrs; type: functional, cell-based
Mus musculus [9] = assay: In vivo inhibition of proteasome beta5 in Balb/c mouse assessed as residual activity in blood at 1 mg/kg, iv administered as single bolus dose using PEG300/WFI formulation after 1 hr by ELISA relative to control; type: functional
Summary of the method: (§2)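 Mice dosed intravenously at nominal doses. Blood collected 1 h later and proteasome active-site activity (LMP2, LMP7, β5) measured by ProCISE subunit-specific ELISA. Expressed as % activity remaining relative to control.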

PBMC [10] = assay: Cytotoxicity against human PBMC assessed as decrease in cell viability by CellTiter-Glo assay; type: cell-based
Summary of the method: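 PBMC viability read out with CellTiter-Glo. IC50 derived from the viability signal.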

Mus musculus [11] = assay: In vivo inhibition of LMP7 in Balb/c mouse assessed as residual activity in blood at 1 mg/kg, iv administered as single bolus dose using PEG300/WFI formulation after 1 hr by ELISA relative to control; type: functional; summary of the method: as §2
PBMC [12] = assay: Anti-inflammatory activity in human PBMC assessed as inhibition of LPS-induced IL-8 production pretreated for 1 hr followed by LPS stimulation measured after 20 hrs; type: functional, cell-based
Mus musculus [13] = assay: In vivo inhibition of LMP2 in Balb/c mouse assessed as residual activity in blood at 1 mg/kg, iv administered as single bolus dose using PEG300/WFI formulation after 1 hr by ELISA relative to control; type: functional; summary of the method: as §2
[14] = Stability in Balb/c mouse liver S9 fraction assessed as compound remaining at 1 uM incubated for 90 mins in absence of NADPH by LC-MS/MS analysis; type: ADME, tissue-based; settings: read-out: Stability; summary of the method: as §1
[15] = biological target: T1, Proteasome subunit beta type-9 (Homo sapiens, UniProt P28065); assay: Inhibition of LMP2 in human MOLT4 cell lysate after 1 hr by ELISA
T1 sequence (P28065 whole entry): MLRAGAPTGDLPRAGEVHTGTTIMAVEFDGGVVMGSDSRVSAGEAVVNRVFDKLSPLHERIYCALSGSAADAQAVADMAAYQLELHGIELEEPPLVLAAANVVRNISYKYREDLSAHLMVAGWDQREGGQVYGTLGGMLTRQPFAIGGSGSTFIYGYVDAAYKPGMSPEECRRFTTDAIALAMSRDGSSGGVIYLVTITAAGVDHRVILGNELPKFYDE
Summary of the method: (§3)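 ProCISE subunit-specific ELISA of proteasome catalytic active sites in cell lysate. Values are mean ± SD, n ≥ 2.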

Mus musculus [16] = assay: In vivo inhibition of proteasome beta5 in Balb/c mouse assessed as residual activity in blood at 2 mg/kg, iv administered as single bolus dose using 10% EtOH/25% PEG300 formulation after 1 hr by ELISA relative to control; type: functional; summary of the method: as §2
[17] = biological target: T2, Proteasome Macropain subunit MB1 (Homo sapiens, UniProt P28074); assay: Inhibition of proteasome beta5 in human MOLT4 cell lysate after 1 hr by ELISA; summary of the method: as §3
T2 sequence (P28074 whole entry): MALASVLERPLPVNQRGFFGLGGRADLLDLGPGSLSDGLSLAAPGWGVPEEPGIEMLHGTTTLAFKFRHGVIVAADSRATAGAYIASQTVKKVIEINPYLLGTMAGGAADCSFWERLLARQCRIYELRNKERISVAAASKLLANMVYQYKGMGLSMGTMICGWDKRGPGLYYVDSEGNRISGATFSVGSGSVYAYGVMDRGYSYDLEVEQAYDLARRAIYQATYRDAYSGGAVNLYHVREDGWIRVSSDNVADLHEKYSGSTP

[18] = biological target: T3, Proteasome subunit beta type-8 (Homo sapiens, UniProt P28062); assay: Inhibition of LMP7 in human MOLT4 cell lysate after 1 hr by ELISA; summary of the method: as §3
T3 sequence (P28062 whole entry): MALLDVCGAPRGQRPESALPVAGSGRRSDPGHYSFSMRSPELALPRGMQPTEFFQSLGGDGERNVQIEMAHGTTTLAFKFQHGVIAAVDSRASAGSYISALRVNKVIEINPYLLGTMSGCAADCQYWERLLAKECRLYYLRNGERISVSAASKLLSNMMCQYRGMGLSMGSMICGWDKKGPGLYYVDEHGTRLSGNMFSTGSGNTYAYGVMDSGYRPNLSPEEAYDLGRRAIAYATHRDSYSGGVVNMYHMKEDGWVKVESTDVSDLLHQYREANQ

Mus musculus [19] = assay: In vivo inhibition of LMP7 in Balb/c mouse assessed as residual activity in blood at 2 mg/kg, iv administered as single bolus dose using 10% EtOH/25% PEG300 formulation after 1 hr by ELISA relative to control; type: functional; summary of the method: as §2
Mus musculus [20] = assay: In vivo inhibition of LMP2 in Balb/c mouse assessed as residual activity in blood at 2 mg/kg, iv administered as single bolus dose using 10% EtOH/25% PEG300 formulation after 1 hr by ELISA relative to control; type: functional; summary of the method: as §2
[21] = biological target: T4, Proteasome subunit beta type-10 (Homo sapiens, UniProt P40306); assay: Inhibition of MECL1 in human MOLT4 cell lysate after 1 hr by ELISA
T4 sequence (P40306 whole entry): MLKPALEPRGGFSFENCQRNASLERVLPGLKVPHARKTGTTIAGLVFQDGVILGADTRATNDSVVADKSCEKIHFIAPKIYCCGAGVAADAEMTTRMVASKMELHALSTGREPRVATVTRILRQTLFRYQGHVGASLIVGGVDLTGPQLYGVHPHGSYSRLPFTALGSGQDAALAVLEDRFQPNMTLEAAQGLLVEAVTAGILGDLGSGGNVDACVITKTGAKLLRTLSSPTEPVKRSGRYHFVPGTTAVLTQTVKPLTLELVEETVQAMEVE

Mus musculus [22] = assay: In vivo inhibition of LMP2 in Balb/c mouse brain at >1 mg/kg, iv administered as single bolus dose using 10% EtOH/25% PEG300 formulation after 1 hr by ELISA; type: functional, organism-based
Mus musculus [23] = assay: In vivo inhibition of LMP2 in Balb/c mouse heart at >1 mg/kg, iv administered as single bolus dose using 10% EtOH/25% PEG300 formulation after 1 hr by ELISA relative to control; type: functional
Mus musculus [24] = assay: In vivo inhibition of LMP7 in Balb/c mouse assessed as residual activity in blood at 1 mg/kg, iv administered as single bolus dose using 10% EtOH/25% PEG300 formulation after 1 hr by ELISA relative to control; type: functional; summary of the method: as §2
Mus musculus [25] = assay: In vivo inhibition of LMP2 in Balb/c mouse kidney at >1 mg/kg, iv administered as single bolus dose using 10% EtOH/25% PEG300 formulation after 1 hr by ELISA relative to control; type: functional
Mus musculus [26] = assay: In vivo inhibition of LMP2 in Balb/c mouse assessed as residual activity in blood at 1 mg/kg, iv administered as single bolus dose using 10% EtOH/25% PEG300 formulation after 1 hr by ELISA relative to control; type: functional; summary of the method: as §2
Mus musculus [27] = assay: In vivo inhibition of proteasome beta5 in Balb/c mouse assessed as residual activity in blood at 1 mg/kg, iv administered as single bolus dose using 10% EtOH/25% PEG300 formulation after 1 hr by ELISA relative to control; type: functional; summary of the method: as §2
Mus musculus [28] = assay: In vivo inhibition of LMP2 in Balb/c mouse liver at >1 mg/kg, iv administered as single bolus dose using 10% EtOH/25% PEG300 formulation after 1 hr by ELISA relative to control; type: functional

## COc1ccc(C[C@H](NC(=O)[C@H](C)NC(=O)CN2CCOCC2)C(=O)N[C@@H](Cc2ccccc2)C(=O)[C@@]2(C)CO2)cc1
PBMC [1]
  pIC50: 6.62
[2]
  solubility at 24 h: 461 µg/mL (≈ 0.794 mM)
PBMC [3]
  pIC50: 6.92
[4]
  remaining at 1.5 h, 1 µM: 8.6%
PBMC [5]
  pIC50: 6.66
PBMC [6]
  pIC50: 5.83
[7]
  remaining at 1.5 h, 1 µM: 23.3%
PBMC [8]
  pIC50: 6.25
Mus musculus [9]
  Activity: 99.8%
PBMC [10]
  pIC50: 5.47
Mus musculus [11]
  Activity: 65.3%
PBMC [12]
  pIC50: 5.95
Mus musculus [13]
  Activity: 95%
[14]
  remaining at 1.5 h, 1 µM: 106%

## COc1ccc(C[C@H](NC(=O)c2cccc(=O)[nH]2)C(=O)N[C@@H](Cc2ccccc2)C(=O)[C@@]2(C)CO2)cc1
PBMC [1]
  pIC50: < 4.80
[15]
  pIC50: 6.85
Mus musculus [16]
  Activity: 90.7%
[2]
  solubility at 24 h: 166 µg/mL (≈ 0.33 mM)
PBMC [3]
  pIC50: < 5.25
[4]
  remaining at 1.5 h, 1 µM: 1.1%
[17]
  pIC50: 4.74
[18]
  pIC50: 5.32
PBMC [5]
  pIC50: < 4.60
Mus musculus [19]
  Activity: 98.3%
Mus musculus [20]
  Activity: 83%
PBMC [6]
  pIC50: < 4.60
[7]
  remaining at 1.5 h, 1 µM: 8%
PBMC [8]
  pIC50: < 4.60
[21]
  pIC50: < 3.60
PBMC [10]
  pIC50: < 4.60
PBMC [12]
  pIC50: < 4.60
[14]
  remaining at 1.5 h, 1 µM: 0.4%

## C[C@H](NC(=O)c1cccc(=O)[nH]1)C(=O)N[C@@H](Cc1ccccc1)C(=O)[C@@]1(C)CO1
[15]
  pIC50: 6.95
[2]
  solubility at 24 h: 7520 µg/mL (≈ 18.9 mM)
[4]
  remaining at 1.5 h, 1 µM: 25.3%
[17]
  pIC50: 4.37
[18]
  pIC50: 4.35
[7]
  remaining at 1.5 h, 1 µM: 58.8%
[21]
  pIC50: < 3.60
[14]
  remaining at 1.5 h, 1 µM: 85.1%

## C[C@]1(C(=O)[C@H](Cc2ccccc2)NC(=O)[C@H](CO)NC(=O)c2cccc(=O)[nH]2)CO1
PBMC [1]
  pIC50: < 4.72
[15]
  pIC50: 7.29
[2]
  solubility at 24 h: 6640 µg/mL (≈ 16.1 mM)
Mus musculus [22]
  inhibition: inactive
Mus musculus [23]
  inhibition (INH): >50%
PBMC [3]
  pIC50: < 5.01
[4]
  remaining at 1.5 h, 1 µM: 81.5%
Mus musculus [24]
  Activity: 102.5%
[17]
  pIC50: 5.16
[18]
  pIC50: 5.37
Mus musculus [25]
  inhibition (INH): >50%
PBMC [5]
  pIC50: < 4.60
PBMC [6]
  pIC50: < 4.60
[7]
  remaining at 1.5 h, 1 µM: 92.3%
Mus musculus [26]
  Activity: 31.1%
PBMC [8]
  pIC50: < 4.60
[21]
  pIC50: < 3.60
PBMC [10]
  pIC50: < 4.60
Mus musculus [27]
  Activity: 101.7%
Mus musculus [28]
  inhibition (INH): >50%
PBMC [12]
  pIC50: < 4.60
[14]
  remaining at 1.5 h, 1 µM: 90.9%

Reference: ChEMBL document CHEMBL3994666 (ACS Med Chem Lett, 2017)
